Experimental data: ChEMBL document CHEMBL1144397, “Structure-based design: synthesis and biological evaluation of a series of novel cycloamide-derived HIV-1 protease inhibitors” (J Med Chem, 2005)

Legend:
MT2 [1] = assay: (§1) Compound tested for the inhibition of HIV-induced cytopathogenicity in MT-2 cells; assay type: functional; conditions: Homo sapiens
Summary of the method: (§2)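 MT-2 cells (2 × 10^3/well) infected with 100 TCID50s of HIV-1LAI in presence of various agent concentrations; 37 °C for 7 days. Viability read by MTT (7.5 mg/mL in PBS), 2 h at 37 °C, formazan dissolved in acidified 2-propanol with 4% Triton X-100, OD 570 nm. IC50/IC75 from inhibition of cytopathogenicity; duplicate assays, mean of two or three.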

MT2 [2] = assay: as §1; assay type: functional, cell-based; conditions: Homo sapiens; summary of the method: as §2
[3] = target: Human immunodeficiency virus type 1 protease (Human immunodeficiency virus 1, UniProt Q72874); assay: Inhibitory activity against human immunodeficiency virus 1 protease

| SMILES | IC75 (MT2 [1]) | IC50 (MT2 [2]) | Ki [3] |
| --- | --- | --- | --- |
| CC(C)(C)NC(=O)[C@@H]1C[C@@H]2CCCC[C@@H]2CN1C[C@@H](O)[C@H](Cc1ccccc1)NC(=O)[C@H](CC(N)=O)NC(=O)c1ccc2ccccc2n1 | 0.047 µM | 0.012 µM | – |
| CC(C)CN(C[C@@H](O)[C@H](Cc1ccccc1)NC(=O)O[C@H]1CCOC1)S(=O)(=O)c1ccc(N)cc1 | 0.079 µM | 0.028 µM | – |
| C=CCCCCC(NC(=O)c1cccc(O)c1OCCC=C)C(O)CN(CC(C)C)S(=O)(=O)c1ccc2c(c1)OCO2 (configuration not stated) | – | – | 0.02 µM |
| COc1ccc(S(=O)(=O)N(CC(C)C)CC(O)C2CCCCCCCOc3c(O)cccc3C(=O)N2)cc1 (configuration not stated) | – | – | 0.001 µM |
| CC(C)CN(CC(O)C1CCCCCCCCOc2c(O)cccc2C(=O)N1)S(=O)(=O)c1ccc2c(c1)OCO2 (configuration not stated) | > 1 µM | > 1 µM | 0.003 µM |
| C=CCCCCC(NC(=O)c1cccc(O)c1OCC=C)C(O)CN(CC(C)C)S(=O)(=O)c1ccc(OC)cc1 (configuration not stated) | – | – | 0.012 µM |
| C=CCCCCC(NC(=O)c1cccc(O)c1OCCC=C)C(O)CN(CC(C)C)S(=O)(=O)c1ccc(OC)cc1 (configuration not stated) | > 1 µM | > 1 µM | 0.002 µM |
| COc1ccc(S(=O)(=O)N(CC(C)C)CC(O)C2CCCCCCCCOc3c(O)cccc3C(=O)N2)cc1 (configuration not stated) | 0.74 µM | 0.3 µM | 0.0007 µM |
| COc1ccc(S(=O)(=O)N(CC(C)C)CC(O)C2CCCCCCCCCOc3c(O)cccc3C(=O)N2)cc1 (configuration not stated) | > 1 µM | 0.56 µM | 0.002 µM |
| CCCCCCCC(NC(=O)c1cccc(O)c1O)C(O)CN(CC(C)C)S(=O)(=O)c1ccc(OC)cc1 (configuration not stated) | – | – | 0.27 µM |
| C=CCCCCC(NC(=O)c1cccc(O)c1OCCCC=C)C(O)CN(CC(C)C)S(=O)(=O)c1ccc(OC)cc1 (configuration not stated) | – | – | 0.009 µM |
| COc1ccc(S(=O)(=O)N(CC(C)C)CC(O)C2CCCC/C=C\COc3c(O)cccc3C(=O)N2)cc1 (configuration not stated) | – | – | 0.002 µM |
